test: Toxicity liver stage against HepG2, at 10uM; assay type: cell-based; parameters: test concentration 10 uM, cell line HepG2-A16-CD81EGFP; settings: human, HepG2-A16-CD81EGFP cells; read-out: INHIBITION
Method in brief: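 Uninfected HepG2-A16-CD81EGFP cells, 3 × 10^3 per well, 1536-well, plated on prespotted compound at 10 μM final, parasite-free screening media added to match infected plates; puromycin 10 μM positive, DMSO 0.5% negative; run in parallel with 48 h PbLuc assay at 37 °C, 5% CO2; viability by CellTiter-Glo luminescence, normalized to controls.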

In order of falling cytotoxicity at 10 µM:
1. Cn1ncc2c(NC3CN4CCC3CC4)nc(-c3ccncc3)nc21 (stereo not given)  41.1%
2. O=C(CC1CCN(c2ncnc3ccccc23)CC1)N1CCCC1  35.1%
3. COc1c(C(=O)NCC(C)C)nnn1Cc1ccccc1  12%
4. CS(=O)(=O)c1ccc(NC(=O)CSc2ccc3c(c2)CCC3)cn1  11.8%
5. COc1ccccc1C1(CNc2snc(Cl)c2C#N)CCOCC1  10.2%
6. CS(=O)(=O)N1Cc2cnn(CC3CC3)c2C(COCC2CC2)C1 (stereo not given)  9.43%
7. O=C(C1CCCC1)N1CC2(CCN(C3COC3)CC2)Cc2ccccc21  7.91%
8. CCC(CO)N(Cc1cccc(-n2cccn2)c1)Cc1cccs1 (stereo not given)  7.63%
9. O=C(c1cc(C2CC2)on1)N1C[C@H]2CC[C@](O)(c3ccccc3F)[C@H]2C1  5.37%
10. COc1ccc(C(C)CCNC2CCN(c3ccccn3)CC2)cc1 (stereo not given)  5.29%
11. O=C(C1CCCC1)N1CC2(CCN(C3COC3)C2)OCc2ccccc21 (stereo not given)  4.92%
12. COc1cc(C(=O)N(Cc2ccco2)C2CC2)cc(OC)c1OC  4.53%
13. Cc1nc(Nc2ccccn2)cc(N2CCN(S(C)(=O)=O)CC2)n1  3.96%
14. Cc1ccc(S(=O)(=O)NC[C@H]2OC[C@@H](NCc3ccncc3)[C@@H]2O)cc1  2.6%
15. Cc1ncsc1CN1CC[C@H]2OCC[C@@]2(C(=O)NCC2CC2)C1  2.4%
16. Cc1ccc(NC2(C(=O)NCCCN)CCCC2)cc1  1.58%
17. O=c1cc(Cn2ccnc2)nc2n1CCCN(Cc1cccs1)C2  0.312%
18. O=C(O)Cc1cccc(-n2ccnc2-c2ccc(Cl)s2)c1  0.185%
19. O=C(c1cnccn1)N1CCC2(CC1)CCN(Cc1ccccn1)C2=O  0.108%
20. Cc1cc(CN[C@@H](Cc2ccccc2)C(N)=O)c(C)s1  -0.527%
21. O=C(COCC1CCCO1)N(Cc1cccnc1)c1ccc(F)cc1 (stereo not given)  -2.04%
22. Cn1ccnc1CN1CCN(c2ccc(C#N)cc2F)CC1  -2.06%
23. CC(C)c1noc(C(C)N2CCN(Cc3nc4ccccc4[nH]3)CC2)n1 (stereo not given)  -2.16%
24. CCc1cnc2c(c1Nc1ccc(C)c(F)c1)c(=O)n(C)c(=O)n2C  -2.5%
25. CNC(=O)CCCNCc1c(C)nn(CC(C)C)c1N(C)C  -2.51%
26. CCc1cc(C)nc(N2CCN(C(C)c3nc(C)no3)CC2)n1 (stereo not given)  -2.64%
27. Cc1ccc(CN(Cc2cc(C)no2)C2CC2)cc1  -5.17%
28. O=C(CNc1cc(-n2cnnn2)ccc1F)NCc1ccccc1  -6.2%
29. Cc1cc(NC(=O)c2ccccc2Br)n(C)n1  -6.61%
30. CC(CN1CCOCC1)NC(=O)NCCc1ccc(Cl)s1 (stereo not given)  -8.36%
31. CCN(Cc1ncc(C(C)(C)C)o1)Cc1ccccc1C  -9.11%
32. Cc1noc(C)c1-c1ccc(C2CCCN2C(=O)Cn2ccnc2)nc1 (stereo not given)  -10.2%
33. Cc1ccc(CNC(=O)NC2CCCc3c2cnn3CCO)cn1 (stereo not given)  -11.8%
34. COCCOc1ccnc(-c2noc([C@@H]3CCCN3CC(C)(C)C)n2)c1  -12.7%
35. CC(Cn1cccn1)NCc1cnc(N2CCCC2)nc1 (stereo not given)  -13%
36. CN1CCCN(C(=O)c2cc(CN(C)CCc3ccccc3)on2)CC1  -15.3%
37. CCc1nnc(Nc2cccc(C3CCN(S(=O)(=O)N(C)C)CC3)n2)s1  -16.2%
38. Cc1cc(C(=O)N2CCc3nc4sc(C)cc4c(=O)n3CC2)on1  -16.2%
39. Cc1nc(C(=O)N(CC(=O)N(C)C)CC(F)(F)F)c2ccccn12  -16.4%
40. OCc1ccc(-c2c(-c3ccccc3)ncn2CCN2CCOCC2)o1  -18.9%
41. CCOCCN1CCc2cncnc2C1  -20.7%
42. COCCC(=O)N1CCC2(COCc3cnc(N(C)C)nc32)C1 (stereo not given)  -64.8%
43. c1coc(CN2CCO[C@@]3(CCC[C@@H]3COCc3nccs3)C2)c1  -73.5%
44. Cc1noc([C@@H]2CCO[C@@H]3CCN(Cc4ccc(C)s4)C[C@@H]32)n1  -77.6%
45. Cn1ccnc1CN1CCC2(CC(=O)N(c3ccsc3)C2)C1 (stereo not given)  -82.7%
